In ChEMBL document CHEMBL1123957, “Cholecystokinin antagonists. Synthesis and biological evaluation of 3-substituted 1,4-benzodiazepin-2-amines” (J Med Chem, 1988):

Key:
Cholecystokinin receptor = target: T1, Cholecystokinin receptor (Rattus norvegicus, UniProt P30551+P30553); assay: Binding affinity towards cholecystokinin receptor by the displacement of [125I]CCK-33 in rat pancreatic tissue
T1 sequence (P30551 whole entry): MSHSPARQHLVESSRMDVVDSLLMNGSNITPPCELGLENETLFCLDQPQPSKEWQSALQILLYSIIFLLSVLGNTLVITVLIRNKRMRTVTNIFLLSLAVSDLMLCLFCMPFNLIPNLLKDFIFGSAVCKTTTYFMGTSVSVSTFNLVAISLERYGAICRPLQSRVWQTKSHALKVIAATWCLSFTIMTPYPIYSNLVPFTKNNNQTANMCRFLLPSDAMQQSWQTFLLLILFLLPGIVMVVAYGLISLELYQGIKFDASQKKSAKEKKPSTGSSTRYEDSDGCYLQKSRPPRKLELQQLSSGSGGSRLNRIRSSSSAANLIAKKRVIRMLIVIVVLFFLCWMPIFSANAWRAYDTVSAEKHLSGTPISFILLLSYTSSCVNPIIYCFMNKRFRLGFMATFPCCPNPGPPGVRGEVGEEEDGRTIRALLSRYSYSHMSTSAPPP
T1 sequence (P30553 whole entry): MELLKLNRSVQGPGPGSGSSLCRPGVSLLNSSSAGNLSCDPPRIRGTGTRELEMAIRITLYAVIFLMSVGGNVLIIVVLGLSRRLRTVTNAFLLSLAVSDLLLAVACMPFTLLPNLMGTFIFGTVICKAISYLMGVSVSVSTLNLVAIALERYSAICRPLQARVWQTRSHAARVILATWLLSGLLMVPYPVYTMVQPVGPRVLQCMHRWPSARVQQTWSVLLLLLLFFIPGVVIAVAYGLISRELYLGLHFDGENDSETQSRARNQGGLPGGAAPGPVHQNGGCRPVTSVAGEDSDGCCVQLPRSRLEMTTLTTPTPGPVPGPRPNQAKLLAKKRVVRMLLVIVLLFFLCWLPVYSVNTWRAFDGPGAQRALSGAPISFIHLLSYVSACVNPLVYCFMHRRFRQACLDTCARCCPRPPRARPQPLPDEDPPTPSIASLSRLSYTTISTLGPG
In short: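 Radioligand displacement assays: [125I]CCK-33 binding to rat pancreas or guinea pig cerebral cortex tissue, and [125I]gastrin binding to guinea pig gastric glands, each run by earlier-described methods. Reported values are means of triplicate determinations.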

Cavia porcellus = organism: Cavia porcellus; assay: Inhibition of binding of [125I]gastrin to guinea pig gastric glands; details: Stomach

Row | SMILES | IC50 (Cholecystokinin receptor) [µM] | IC50 (Cavia porcellus) [µM]
1 | Fc1ccccc1C1=N[C@H](Cc2c[nH]c3ccccc23)C(Nc2ccccc2)=Nc2ccccc21 | 34 | –
2 | N#CNC1=Nc2ccccc2C(c2ccccc2F)=N[C@@H]1Cc1c[nH]c2ccccc12 | 2 | –
3 | O=C(O)CNC1=Nc2ccccc2C(c2ccccc2F)=N[C@@H]1Cc1c[nH]c2ccccc12 | 3.6 | 2.5
4 | CNC1=Nc2ccccc2C(c2ccccc2NC)=N[C@@H]1Cc1c[nH]c2ccccc12 | 100 | 100
5 | CNC1=Nc2ccccc2C(c2ccccc2F)=N[C@@H]1Cc1c[nH]c2ccccc12 | 4.4 | 67
6 | CCCNC1=Nc2ccccc2C(c2ccccc2F)=N[C@@H]1Cc1c[nH]c2ccccc12 | 2.7 | 100
7 | CCOC(=O)CNC1=Nc2ccccc2C(c2ccccc2F)=N[C@@H]1Cc1c[nH]c2ccccc12 | 23 | 100
8 | NC1=Nc2ccccc2C(c2ccccc2F)=N[C@@H]1Cc1c[nH]c2ccccc12 | 1.7 | 100
9 | CNC1=Nc2ccc(Cl)cc2C(c2ccccc2)=[N+]([O-])C1 [CHLORDIAZEPOXIDE] | 100 | 100
